Screens: PubChem BioAssay, Broad Institute
Wnt bcat act = activates Wnt/beta-catenin signaling in a reporter cell assay | activator, plate reader | activation, % at 9.35 µM | actives 1.2% (n = 300,000) | AID 743398; in the data active = activation above about 30%, passing the limit was not always enough; inconclusive = no clear call, values can overlap the other calls;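 note: 0% = neutral control wells and 100% = positive control wells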
PGC1a acetyl inh = PGC1a acetylation modulation, inhibitor mode | actives 0.17% (n = 350,000) | U2OS PGC1a acetylation, AlphaScreen anti-acetyl-lysine; with virally co-expressed GCN5 acetyltransferase | inhibition, % at 15.6 µM;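 active = every replicate shows inhibition of at least 40%; inconclusive = mean inhibition at least 40% but some replicate below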;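 note: 0% = neutral control wells and 100% = positive control wells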
MITF act = activators of MITF-driven TRPM1 promoter activity in SK-MEL-5 cells; activation, % at 12.5 µM; SK-MEL-5 TRPM1-promoter luciferase, 24 h; % of positive control, neutral wells = 0; AID 588334; actives 0.75% (n = 300,000);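 active = mean activation of at least 80% with every replicate also reaching 80%; inconclusive = mean reaches 80% but some replicate falls short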;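 note: 0% = neutral control wells and 100% = parthenolide positive control wells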
Cneo AK release = causes C. neoformans cell lysis; adenylate kinase release luminescence, 4 h; normalised: neutral wells 0, clomiphene wells 100; actives 0.2% (n = 360,000); lysis activity, % at 15 µM;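 active = mean lysis activity across replicates of at least 80%, whatever share of replicates individually reach that level; inactive = mean lysis activity below 80%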
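Schedule: static 4 h at 37 °C with compound, 1 h detection; system: C. neoformans cells; benchmarks: Clomiphene as positive control; buffer or medium: fresh YPD medium; measure: luminescence rise reflecting yeast cell lysis; measured by: luminescent adenylate kinase detection reagent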
* = called active by the depositor; ? = inconclusive; . = not tested or not shown; ! = repeats disagree. Compounds with a hit are over-represented: about 1.5% of the library has one in this group of screens.

SMILES	Wnt bcat act	PGC1a acetyl inh	MITF act	Cneo AK release
Cc1cc(C)cc(NC(=S)Nc2ccccn2)c1	-6	.	5	.
Cc1ccc(C)c(OCC(=O)Nc2cccc(C(=O)O)c2)c1C	37*	.	.	0
COc1ccc2c3c(n(C)c2c1)[C@H](CO)N(C(=O)c1ccccc1)CC31CCN(CC2CC2)CC1	.	6	.	.
CCOC(=O)c1ccc(NC(=O)N2CCN(C3CCCCC3)CC2)cc1	.	9	7	-8
N#Cc1ccc(-c2ccc([C@@H]3[C@@H]4CN(S(=O)(=O)c5ccc(-c6ccccc6)cc5)C[C@H]3N4)cc2)cc1	.	85*	.	.
Cc1ccc(OCC(=O)NCC(=O)Nc2ccc(F)cc2)c([N+](=O)[O-])n1	-1	.	7	6
COc1cc(/C=C/C(=O)OCC(=O)NCCCc2ccccc2)cc(OC)c1OC	-2	-8	-4	1
O=C(C[C@@H]1C=C[C@@H](NC(=O)c2ccc(F)cc2)[C@H](CO)O1)NCc1ccncn1	.	1	.	0
CCc1cc(C(=O)Cc2nc3ccccc3[nH]2)c(O)cc1O	34*	-13	21	0
O=C(COc1ccc(Cl)cc1Br)NC(=O)NC1CCCC1	54*	.	152*	-3
C[C@H]1CN([C@@H](C)CO)C(=O)c2cc(NS(=O)(=O)c3ccc(F)cc3)ccc2O[C@@H]1CN(C)S(=O)(=O)c1ccccc1	.	-14	.	105*
O=C(NCCN1C(=O)S/C(=C\c2cccnc2)C1=O)C1CC(=O)N(Cc2ccco2)C1 (configuration not stated)	-10	-12	-4	.
OCC1OC(n2ccc3c(SCc4ccccc4)ncnc32)C(O)C1O (configuration not stated)	32*	4	55	-3
O=C(CCS(=O)(=O)c1ccccc1)NCCS(=O)(=O)c1ccccc1	0	3	-11	.
CC(C)c1ccccc1NC(=O)Cn1c(-c2ccccc2Cl)nc2ccccc21	-4	43*	0	1
CCCCS(=O)(=O)/C=C\C=C/S(=O)(=O)CCCC	.	97*	-104	.
Cn1nc(-c2ccc(Cl)cc2)cc1NC(=O)CC(C)(C)CC(=O)O	41*	12	.	-1
COC(=O)[C@H]1[C@H](CO)[C@H]2Cn3c(ccc(C4=CCCCC4)c3=O)[C@H]2N1C(=O)C1CCC1	.	.	.	-1
COC(=O)C1CCN(S(=O)(=O)c2c(C)n(C)c(=O)n(C)c2=O)CC1	48*	5	1	-3
O=C(CSc1nnc(-c2cccc(Cl)c2)o1)Nc1ccc2c(c1)OCCO2	-2	4	88*	1
CCn1nnnc1SCC(=O)Nc1ccc2c(c1)OCCO2	43*	24	37	6
O=C(/C=C/c1cccs1)c1ccc([N+](=O)[O-])cc1	-8	.	22	.
Cc1ccc2cc(C#N)c(SCC(=O)NCc3ccco3)nc2c1	.	0	4	1
Cc1ccc(C2=N/C(=C\c3c(C)nn(-c4ccccc4)c3N3CCCC3)C(=O)O2)cc1	-2	-9	1	1
Cc1cc(C)c(C#N)c(N2CCSCC2)n1	62*	-11	14	-3
SMILES	Wnt bcat act	PGC1a acetyl inh	MITF act	Cneo AK release
C[C@@H]1CN([C@@H](C)CO)C(=O)Cc2cc(NS(C)(=O)=O)ccc2O[C@@H]1CN(C)Cc1ccc(Oc2ccccc2)cc1	.	-3	.	-3
Cc1noc(C)c1NC(=O)Nc1ccc2c(c1)C(=O)N([C@H](C)CO)C[C@@H](C)[C@H](CN(C)S(C)(=O)=O)O2	.	-15	.	-1
O=C(CC(=O)c1ccccc1)Nc1ccc(Cl)cc1	14	4	111*	2
Cc1cc(C)cc(N(CC(=O)Nc2ccc(-c3nc4ccc(C)cc4s3)cc2)S(C)(=O)=O)c1	39*	-12	58	-4
COc1ccc(CCNC2CC(=O)N(CCc3ccc(OC)c(OC)c3)C2=O)cc1 (configuration not stated)	.	7	-2	-1
C[C@@H]1CCCCO[C@@H](CN(C)S(=O)(=O)c2cccs2)[C@H](C)CN([C@H](C)CO)C(=O)c2cc(NC(=O)Nc3ccc(C(F)(F)F)cc3)ccc2O1	.	13	.	-1
COC(=O)c1cc(-c2ccc(C)cc2)n[nH]1	?	7	15	.
Cc1csc(Nc2nc(N)c(C(=O)Nc3ccccc3)o2)n1	17	21	93*	-1
O=C(/C=C/c1ccc2c(c1)OCO2)Nc1nc2ccc(F)cc2s1	34*	4	87*	.
COc1cccc(-c2ccc3c(c2)O[C@@H](CN(C)C(=O)C2CCC2)[C@H](C)CN([C@@H](C)CO)S3(=O)=O)c1	.	-10	.	-1
CSc1ccccc1OCc1cc(C(=O)N2CCCC(C)C2)no1 (configuration not stated)	51*	2	159*	-2
CC(C)(C)c1ccc(C(=O)O/N=C(\N)c2ccccc2)cc1	-17	.	-66	-4
COc1ccc(NC(=O)N(C)C[C@@H]2Oc3c(NC(=O)Nc4ccc(F)cc4)cccc3C(=O)N([C@H](C)CO)C[C@H]2C)cc1	.	-4	.	47
O=c1c2ccccc2nnn1Cc1ccccc1	5	-1	2	.
Cc1cccc(NC(=O)Nc2ccc(C)c(C)c2)n1	35*	-2	32	-1
C[C@H]1CCCCO[C@@H](CN(C)Cc2ccncc2)[C@@H](C)CN([C@@H](C)CO)C(=O)c2cc(NC(=O)c3ccncc3)ccc2O1	.	13	.	-1
O=C(O)c1cc(N/N=C/c2cccc3ccccc23)ccc1Cl	27	.	100*	0
COc1ccc(OC)c(/C=C/C(=O)Nc2ccc(OC)nc2)c1	0	.	14	.
CO[C@@H]1CN(C)C(=O)c2ccc(NC(=O)NC(C)C)cc2OC[C@@H](C)NC[C@@H]1C	.	.	.	-2
COCCNC(=O)C[C@H]1C[C@@H]2c3cc(NC(=O)c4cccnc4)ccc3O[C@@H]2[C@@H](CO)O1	.	9	.	2
O=C([C@H]1[C@H](CO)[C@H]2Cn3c(cccc3=O)[C@H]2N1CCC(F)(F)F)N1CCCCC1	.	.	.	93*
COc1cc(NC(=O)NCc2ccco2)ccc1-c1ccc(NC(=O)NCc2ccco2)cc1OC	-4	48*	-59	0
C[C@@H](NC(=O)[C@H]1[C@H](CO)[C@H]2Cn3c(ccc(-c4cccnc4)c3=O)[C@@H]1N2C)c1ccccc1	.	.	.	1
CCN=c1scc(-c2ccccc2)n1/N=C/c1ccccn1	.	.	8	.
COC1=C/C(=C/c2c(O)c(C#N)c3ccccn23)C=CC1=O	34*	.	0	.
SMILES	Wnt bcat act	PGC1a acetyl inh	MITF act	Cneo AK release
COc1ccc(-c2coc3cc(OC(C)=O)ccc3c2=S)cc1	-3	8	87*	-2
CN1CCN(C(=O)C[C@H]2CC[C@@H](NS(=O)(=O)c3cccc(F)c3)[C@H](CO)O2)CC1	.	6	.	5
CSc1ccccc1OCc1cc(C(=O)N2CCSCC2)no1	26	2	133*	-2
Cc1cc(=O)[nH]c(N/N=C/c2ccc(C)o2)n1	1	.	-4	.
O=C(Nc1ncc([N+](=O)[O-])s1)c1cccc([N+](=O)[O-])c1	38*	.	-5	1
COc1ccc(NC(=O)Nc2ccc3c(c2)C(=O)N([C@@H](C)CO)C[C@H](C)[C@H](CN(C)C(=O)Cc2ccccc2)OCCCC[C@@H](C)O3)cc1	.	12	.	1
O=C(Nc1ccc(-c2nc3cccnc3s2)cc1)c1cccnc1Cl	38*	12	54	-7
